Reference: ChEMBL document CHEMBL3286272, “Synthesis, biological, and biophysical studies of DAG-indololactones designed as selective activators of RasGRP” (Bioorg Med Chem, 2014)
Activity calls are given as the source filed them. The calls are words filed in the database; no cut-off is given here.

How the values were obtained:
[1] = species: Homo sapiens; experiment: Selectivity ratio of Ki for recombinant human PKC-alpha to Ki for recombinant human GFP-tagged RasGRP3
[2] = species: Homo sapiens; experiment: Selectivity ratio of Ki for recombinant human PKC-alpha to Ki for recombinant RasGRP1 C1 domain (unknown origin)
[3] = molecular target: T1, Ras guanyl-releasing protein 3 (Homo sapiens) (UniProt Q8IV61); experiment: Activation of RasGRP3 (unknown origin) overexpressed in HEK293 cells assessed as protein phosphorylation at T133 at 0.1 to 30 uM after 30 mins by Western blot analysis; assay type: cell-based
T1 sequence (whole entry): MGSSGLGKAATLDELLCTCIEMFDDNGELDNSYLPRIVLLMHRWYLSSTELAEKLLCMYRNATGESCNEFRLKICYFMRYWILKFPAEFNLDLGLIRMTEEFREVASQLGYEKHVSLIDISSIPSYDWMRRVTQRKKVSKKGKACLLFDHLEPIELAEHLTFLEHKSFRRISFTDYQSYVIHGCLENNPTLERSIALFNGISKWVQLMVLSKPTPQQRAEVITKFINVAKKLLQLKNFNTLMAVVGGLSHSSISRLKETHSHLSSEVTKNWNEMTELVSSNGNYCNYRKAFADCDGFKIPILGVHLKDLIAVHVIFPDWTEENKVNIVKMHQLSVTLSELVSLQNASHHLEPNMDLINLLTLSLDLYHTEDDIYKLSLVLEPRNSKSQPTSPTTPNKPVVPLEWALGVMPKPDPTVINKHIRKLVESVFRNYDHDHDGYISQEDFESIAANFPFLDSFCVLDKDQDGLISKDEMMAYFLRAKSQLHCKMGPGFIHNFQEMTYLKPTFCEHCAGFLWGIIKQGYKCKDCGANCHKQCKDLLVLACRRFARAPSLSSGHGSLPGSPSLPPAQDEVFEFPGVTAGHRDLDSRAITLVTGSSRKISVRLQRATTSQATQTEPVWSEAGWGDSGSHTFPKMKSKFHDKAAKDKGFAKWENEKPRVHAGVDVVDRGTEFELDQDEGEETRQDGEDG

[4] = molecular target: Protein kinase C delta type (Homo sapiens) (UniProt Q05655); experiment: Activation of PKC-delta in HEK293 cells assessed as protein phosphorylation at S299 at 0.1 to 30 uM after 30 mins by Western blot analysis; assay type: cell-based
[5] = molecular target: T1, Ras guanyl-releasing protein 3 (Homo sapiens); experiment: Activation of RasGRP3 (unknown origin) overexpressed in HEK293 cells assessed as ERK1/2 phosphorylation at 0.1 to 30 uM after 30 mins by Western blot analysis; assay type: cell-based
[6] = molecular target: Protein kinase C delta type (Homo sapiens) (UniProt Q05655); experiment: Activation of PKC-delta in human Ramos cells assessed as protein phosphorylation at S299 at 10000 nM after 30 mins by Western blot analysis; assay type: cell-based
Outline: (§1)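 Ramos cells in RPMI-1640 with 10% FBS and 1% L-glutamine, plated at 300,000 cells/ml, were exposed after 24 h to 0.01, 0.1, 1 and 10 μM compound for 30 min. Lysates were made in PBS with 0.5% Triton X-100 and sonicated. 7.5 μg protein was run on 10% Tris-glycine gels, blotted to nitrocellulose, probed overnight with phospho-specific primary antibodies and detected by ECL.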

[7] = molecular target: Protein kinase C (PKC) (Homo sapiens) (UniProt O94806+P41743+P17252+P05129+Q05655+P05771+Q05513+Q02156+P24723+Q15139+Q04759); experiment: Activation of PKC in human Ramos cells assessed as PKD1 phosphorylation at S744/S748 at 10000 nM after 30 mins by Western blot analysis; assay type: cell-based; outline: as §1
[8] = molecular target: T2, Protein kinase C epsilon type (Homo sapiens) (UniProt Q02156); experiment: Binding affinity to recombinant human YFP-tagged PKC-epsilon expressed in human LNCAP cells assessed as induction of protein translocation from plasma membrane to internal membrane at 10000 nM after 2 to 10 mins by confocal microscopic analysis; assay type: cell-based
T2 sequence (whole entry): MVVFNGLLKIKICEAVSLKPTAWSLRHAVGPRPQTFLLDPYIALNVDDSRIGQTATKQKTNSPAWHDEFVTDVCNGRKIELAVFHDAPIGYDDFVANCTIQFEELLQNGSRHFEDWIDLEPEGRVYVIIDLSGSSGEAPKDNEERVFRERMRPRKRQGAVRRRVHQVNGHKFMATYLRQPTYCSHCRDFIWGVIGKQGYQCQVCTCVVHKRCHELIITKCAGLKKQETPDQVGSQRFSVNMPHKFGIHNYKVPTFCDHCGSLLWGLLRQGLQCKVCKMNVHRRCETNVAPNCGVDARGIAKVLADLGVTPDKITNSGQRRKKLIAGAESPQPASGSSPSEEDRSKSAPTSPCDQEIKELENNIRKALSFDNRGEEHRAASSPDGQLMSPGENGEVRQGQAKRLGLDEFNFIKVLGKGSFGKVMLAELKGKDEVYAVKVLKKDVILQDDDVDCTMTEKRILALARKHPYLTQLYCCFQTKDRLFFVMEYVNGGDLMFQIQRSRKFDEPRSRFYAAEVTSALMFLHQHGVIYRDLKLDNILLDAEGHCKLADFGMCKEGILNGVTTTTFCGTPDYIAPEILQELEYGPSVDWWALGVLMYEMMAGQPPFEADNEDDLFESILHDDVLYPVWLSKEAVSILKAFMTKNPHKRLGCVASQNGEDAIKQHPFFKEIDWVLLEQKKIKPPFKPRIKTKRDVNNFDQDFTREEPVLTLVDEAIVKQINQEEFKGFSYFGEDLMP
Outline: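 LNCaP cells were transiently transfected with human YFP-PKCε and imaged live by confocal microscopy 24 h later every 30 s for 30 min after 10 μM ligand. Membrane/cytoplasm intensity ratio from 4 μm2 regions was normalized to time 0. n = 3–6.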

[9] = tested on: Lipid bilayer; experiment: Binding affinity to […] embedded 9:1 DMPC/DMPG giant vesicle at 2.42 to 6.05 uM by fluorescence anisotropy method
Outline: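 Giant vesicles (DMPC/DMPG 9:1, rapid evaporation, 0.1 M sucrose, 0.1 M KCl, 2 mM Tris pH 7.4) were loaded with DPH-TMA at 1.25 μM final for 30 min at room temperature. Compound from DMSO stock was added at 2.42 and 6.05 μM final. Anisotropy was read at 430 nm with 355 nm excitation.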

Protein kinase C delta type (Homo sapiens), sequence (Q05655 whole entry, looked up): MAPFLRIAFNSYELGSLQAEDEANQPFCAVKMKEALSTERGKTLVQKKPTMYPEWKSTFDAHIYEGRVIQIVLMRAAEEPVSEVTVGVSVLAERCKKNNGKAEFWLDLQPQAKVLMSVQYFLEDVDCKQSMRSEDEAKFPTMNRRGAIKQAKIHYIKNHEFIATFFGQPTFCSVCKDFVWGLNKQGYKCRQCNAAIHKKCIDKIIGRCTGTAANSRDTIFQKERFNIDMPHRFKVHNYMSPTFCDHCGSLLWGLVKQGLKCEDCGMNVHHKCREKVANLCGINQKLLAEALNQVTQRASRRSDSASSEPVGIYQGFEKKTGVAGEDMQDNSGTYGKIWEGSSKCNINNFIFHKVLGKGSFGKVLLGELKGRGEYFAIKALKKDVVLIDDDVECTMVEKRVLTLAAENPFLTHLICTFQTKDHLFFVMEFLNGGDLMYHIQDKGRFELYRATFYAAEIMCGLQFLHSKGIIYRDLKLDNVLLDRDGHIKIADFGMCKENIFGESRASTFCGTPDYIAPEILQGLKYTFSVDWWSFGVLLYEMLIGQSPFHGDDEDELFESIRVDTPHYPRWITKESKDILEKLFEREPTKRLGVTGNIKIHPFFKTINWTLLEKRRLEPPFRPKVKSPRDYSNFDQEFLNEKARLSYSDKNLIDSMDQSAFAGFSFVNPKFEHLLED

| SMILES | Ratio Ki [1] | Ratio Ki [2] | Activity [3] | Activity [4] | Activity [5] | Activity [6] | Activity [7] | Activity [8] | Activity [9] |
| --- | --- | --- | --- | --- | --- | --- | --- | --- | --- |
| CCCC(CCC)C(=O)OCC1(CO)C/C(=C\c2ccc3ccn(C)c3c2)C(=O)O1 (centres undefined) | 6 | 9 | Active | Active | Active | Active | Active | Active | Active |
| CCCC(CCC)C(=O)OCC1(CO)C/C(=C\c2cccc3c2ccn3C)C(=O)O1 (centres undefined) | 11 | 10 | Active | Active | Active | Active | Active | Active | inactive |
| CCCC(CCC)C(=O)OCC1(CO)C/C(=C\c2cccc3ccn(C)c23)C(=O)O1 (centres undefined) | 10 | 19 | Active | Active | Active | Active | Active | Active | Active |
| CCCC(CCC)C(=O)OCC1(CO)C/C(=C\c2ccc3c(ccn3C)c2)C(=O)O1 (centres undefined) | 24 | 24 | Active | Active | Active | Active | Active | Active | inactive |
| CCCC(CCC)C(=O)OCC1(CO)C/C(=C\c2cn(C)c3ccccc23)C(=O)O1 (centres undefined) | 49 | 65 | Active | Active |  | Active | Active | Active | Active |
